Laboratory results taken from ChEMBL document CHEMBL1147555, “2,3-diarylpyran-4-ones: a new series of selective cyclooxygenase-2 inhibitors” (Bioorg Med Chem Lett, 2004).

Legend:
[1] = biological target: T1, Prostaglandin G/H synthase 1 (Mus musculus) (UniProt P22437); experiment: In vitro percentage inhibitory activity against prostaglandin G/H synthase 1 from freshly harvested mouse peritoneal macrophages at 10 ug/mL
T1 sequence (whole entry): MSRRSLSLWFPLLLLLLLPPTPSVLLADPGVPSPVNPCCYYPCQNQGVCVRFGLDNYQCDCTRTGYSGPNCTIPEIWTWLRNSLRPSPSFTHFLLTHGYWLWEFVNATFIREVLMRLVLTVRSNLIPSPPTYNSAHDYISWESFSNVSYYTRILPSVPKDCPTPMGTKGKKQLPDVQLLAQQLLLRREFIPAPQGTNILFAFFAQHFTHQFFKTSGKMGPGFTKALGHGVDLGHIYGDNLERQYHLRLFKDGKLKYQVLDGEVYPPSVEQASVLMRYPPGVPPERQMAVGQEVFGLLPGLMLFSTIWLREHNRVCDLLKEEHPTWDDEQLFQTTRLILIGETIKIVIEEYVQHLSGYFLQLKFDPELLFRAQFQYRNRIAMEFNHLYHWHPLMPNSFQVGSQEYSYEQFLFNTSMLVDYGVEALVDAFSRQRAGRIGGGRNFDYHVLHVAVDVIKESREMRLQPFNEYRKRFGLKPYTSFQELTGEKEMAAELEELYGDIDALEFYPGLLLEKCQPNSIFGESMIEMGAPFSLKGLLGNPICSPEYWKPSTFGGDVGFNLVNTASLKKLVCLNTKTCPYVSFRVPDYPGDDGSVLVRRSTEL

[2] = biological target: T2, Prostaglandin G/H synthase 2 (Mus musculus, UniProt Q05769); experiment: Inhibitory activity against Prostaglandin G/H synthase 2 from freshly harvested mouse peritoneal macrophages
T2 sequence (Q05769 whole entry): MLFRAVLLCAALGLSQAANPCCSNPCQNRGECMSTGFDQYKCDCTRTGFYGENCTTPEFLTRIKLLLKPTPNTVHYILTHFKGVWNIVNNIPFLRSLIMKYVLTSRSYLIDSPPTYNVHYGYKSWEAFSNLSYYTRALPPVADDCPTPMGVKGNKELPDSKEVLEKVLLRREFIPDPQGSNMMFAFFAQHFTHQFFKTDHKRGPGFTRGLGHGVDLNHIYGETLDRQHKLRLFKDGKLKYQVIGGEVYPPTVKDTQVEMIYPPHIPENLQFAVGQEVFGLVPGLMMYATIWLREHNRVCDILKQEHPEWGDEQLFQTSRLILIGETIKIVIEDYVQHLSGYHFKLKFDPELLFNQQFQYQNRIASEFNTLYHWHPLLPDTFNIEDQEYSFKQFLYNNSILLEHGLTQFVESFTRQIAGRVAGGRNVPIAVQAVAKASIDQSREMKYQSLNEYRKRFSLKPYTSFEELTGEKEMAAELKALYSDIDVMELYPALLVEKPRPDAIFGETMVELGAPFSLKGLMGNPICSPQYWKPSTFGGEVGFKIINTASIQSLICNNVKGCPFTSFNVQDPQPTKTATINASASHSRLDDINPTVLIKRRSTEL

Rattus norvegicus [3] = experiment: Inhibitory effect of compound on carrageenan-induced rat paw edema administered p.o. at 10 mg/kg; format: functional; settings: route oral
Procedure, shortened: (§1)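 Compound given orally; paw swelling measured and expressed as percent inhibition, five animals per group.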

Rattus norvegicus [4] = experiment: Inhibitory effect of compound on carrageenan-induced rat paw edema administered p.o. at 3 mg/kg; format: functional; settings: route oral; procedure, shortened: as §1
[5] = Plasma half-life in rat; format: ADME, organism-based
[6] = Maximum plasma concentration in rat; format: ADME, organism-based
[7] = Time of maximum plasma concentration in rat; format: ADME, organism-based
[8] = biological target: T2, Prostaglandin G/H synthase 2; experiment: In vitro inhibitory activity against Prostaglandin G/H synthase 2 from freshly harvested mouse peritoneal macrophages; Not active
[9] = biological target: T3, Prostaglandin G/H synthase 2 (Mus musculus) (UniProt Q05769); experiment: In vitro percentage inhibition of Prostaglandin G/H synthase 2 from freshly harvested mouse peritoneal macrophages at 10 ug/ml
T3 sequence (whole entry): T2 sequence (Q05769 whole entry)

Row | SMILES | inhibition [1] | IC50 [2] | inhibition in vivo at 10 mg/kg (Rattus norvegicus [3]) | further results
1 | CS(=O)(=O)c1ccc(-c2occ(Cl)c(=O)c2-c2ccsc2)cc1 | < 5% | 0.736 µM | 13% | 
2 | CS(=O)(=O)c1ccc(-c2occ(Cl)c(=S)c2-c2ccc(F)cc2)cc1 | < 5% | 0.836 µM |  | 
3 | CS(=O)(=O)c1ccc(-c2occ(Cl)c(=O)c2-c2ccc(F)cc2F)cc1 | 6% | 1.39 µM |  | inhibition in vivo at 3 mg/kg (Rattus norvegicus [4]): 20%
4 | CS(=O)(=O)c1ccc(-c2occ(Cl)c(=O)c2-c2cccc(Cl)c2)cc1 | < 5% | 1.42 µM |  | 
5 | COc1ccc(-c2c(-c3ccc(S(C)(=O)=O)cc3)occ(Cl)c2=O)cc1 | < 5% | 6.86 µM |  | 
6 | CS(=O)(=O)c1ccc(-c2occ(Cl)c(=O)c2-c2ccc(F)c(F)c2)cc1 | 20% | 1.23 µM | 37% | half-life [5]: 3.7 h; Cmax [6]: 5.1 µg/mL; Tmax [7]: 4 h; inhibition in vivo at 3 mg/kg (Rattus norvegicus [4]): 10%
7 | Cc1ccc(-c2c(-c3ccc(S(C)(=O)=O)cc3)occ(Cl)c2=O)cc1 | < 5% | 1.76 µM |  | 
8 | CS(=O)(=O)c1ccc(-c2occ(Cl)c(=O)c2-c2ccc(OCc3ccccc3)cc2)cc1 | < 5% |  |  | IC50 [8]: Not Active
9 | CS(=O)(=O)c1ccc(-c2occc(=O)c2-c2ccc(F)cc2)cc1 | < 5% | 2.24 µM |  | 
10 | CS(=O)(=O)c1ccc(-c2occ(Cl)c(=O)c2-c2cccnc2)cc1 | < 5% | 7.05 µM |  | 
11 | CS(=O)(=O)c1ccc(-c2occ(Cl)c(=O)c2-c2ccc(-c3ccccc3)c(F)c2)cc1 | 70% | 0.0879 µM |  | 
12 | COc1ccc2c(c1)c(CC(=O)O)c(C)n2C(=O)c1ccc(Cl)cc1 [INDOMETHACIN] |  |  | 42% | 
13 | CS(=O)(=O)c1ccc(-c2oc3ccccc3c(=O)c2-c2cccnc2)cc1 |  |  | 25% | 
14 | CS(=O)(=O)c1ccc(-c2occ(Cl)c(=O)c2-c2cccs2)cc1 | < 5% |  |  | inhibition [9]: 9%
15 | CS(=O)(=O)c1ccc(-c2occ(Cl)c(=O)c2-c2ccccc2F)cc1 | 19% | 6.31 µM |  | 
16 | Cc1ccc(-c2cc(C(F)(F)F)nn2-c2ccc(S(N)(=O)=O)cc2)cc1 [CELECOXIB] |  |  | 42% | inhibition in vivo at 3 mg/kg (Rattus norvegicus [4]): 29%
17 | CS(=O)(=O)c1ccc(-c2occ(Cl)c(=O)c2-c2ccccc2)cc1 | < 5% | 1.08 µM |  | 
18 | CS(=O)(=O)c1ccc(-c2occ(Cl)c(=O)c2-c2ccc(-c3ccccc3)cc2)cc1 | 68% | 0.0916 µM | 21% | 
19 | CS(=O)(=O)c1ccc(-c2occ(Cl)c(=O)c2-c2cccc(-c3ccccc3)c2)cc1 | < 5% |  |  | IC50 [8]: Not Active
20 | CS(=O)(=O)c1ccc(-c2occ(Cl)c(=O)c2-c2cc(F)cc(F)c2)cc1 | < 5% | 2.34 µM |  | 
21 | CS(=O)(=O)c1ccc(-c2occ(Cl)c(=O)c2-c2ccc(Cl)cc2)cc1 | < 5% |  |  | 
22 | CCc1ccc(-c2c(-c3ccc(S(C)(=O)=O)cc3)occ(Cl)c2=O)cc1 | 14% | 0.72 µM | 4% | 
23 | CS(=O)(=O)c1ccc(-c2occ(Cl)c(=O)c2-c2ccc(F)cc2)cc1 | < 5% |  | 33% | inhibition in vivo at 3 mg/kg (Rattus norvegicus [4]): 20%
24 | CS(=O)(=O)c1ccc(-c2occ(Cl)c(=O)c2-c2ccc(O)cc2)cc1 | 17% |  |  | IC50 [8]: Not Active
25 | CS(=O)(=O)c1ccc(-c2occ(Cl)c(=O)c2-c2cccc(F)c2)cc1 | < 5% | 1.43 µM |  | 
